Assays:
[1] = target: LIM domain kinase 1 (Homo sapiens) (UniProt P53667); experiment: Inhibition of LIMK1 (unknown origin) at 1 uM relative to control; values are per cent of control
[2] = target: T1, cGMP-dependent protein kinase 1 (Homo sapiens) (UniProt Q13976); experiment: Inhibition of PRKG1 (unknown origin) at 1 uM relative to control; conditions: values are per cent of control
T1 sequence (whole entry): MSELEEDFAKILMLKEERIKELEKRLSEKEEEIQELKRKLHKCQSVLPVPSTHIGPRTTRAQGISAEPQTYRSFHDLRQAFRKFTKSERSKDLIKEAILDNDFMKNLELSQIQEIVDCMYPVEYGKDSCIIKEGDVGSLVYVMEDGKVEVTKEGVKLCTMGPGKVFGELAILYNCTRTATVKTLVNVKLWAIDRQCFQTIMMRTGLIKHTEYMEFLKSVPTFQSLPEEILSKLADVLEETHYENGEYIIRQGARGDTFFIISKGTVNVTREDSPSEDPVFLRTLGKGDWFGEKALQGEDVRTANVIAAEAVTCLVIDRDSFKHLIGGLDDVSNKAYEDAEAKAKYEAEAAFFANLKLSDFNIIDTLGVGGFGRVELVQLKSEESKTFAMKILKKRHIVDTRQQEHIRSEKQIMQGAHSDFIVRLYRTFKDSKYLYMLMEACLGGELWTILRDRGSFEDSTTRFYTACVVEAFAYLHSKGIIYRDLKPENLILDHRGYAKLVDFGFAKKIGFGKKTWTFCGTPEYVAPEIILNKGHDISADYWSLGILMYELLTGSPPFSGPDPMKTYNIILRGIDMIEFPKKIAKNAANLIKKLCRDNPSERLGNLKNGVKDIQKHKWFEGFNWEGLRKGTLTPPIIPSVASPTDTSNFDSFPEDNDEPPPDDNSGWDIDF

[3] = target: T2, Serine/threonine-protein kinase 4 (Homo sapiens) (UniProt Q13043); experiment: Inhibition of MST2 (unknown origin) at 1 uM relative to control; values are per cent of control
T2 sequence (whole entry): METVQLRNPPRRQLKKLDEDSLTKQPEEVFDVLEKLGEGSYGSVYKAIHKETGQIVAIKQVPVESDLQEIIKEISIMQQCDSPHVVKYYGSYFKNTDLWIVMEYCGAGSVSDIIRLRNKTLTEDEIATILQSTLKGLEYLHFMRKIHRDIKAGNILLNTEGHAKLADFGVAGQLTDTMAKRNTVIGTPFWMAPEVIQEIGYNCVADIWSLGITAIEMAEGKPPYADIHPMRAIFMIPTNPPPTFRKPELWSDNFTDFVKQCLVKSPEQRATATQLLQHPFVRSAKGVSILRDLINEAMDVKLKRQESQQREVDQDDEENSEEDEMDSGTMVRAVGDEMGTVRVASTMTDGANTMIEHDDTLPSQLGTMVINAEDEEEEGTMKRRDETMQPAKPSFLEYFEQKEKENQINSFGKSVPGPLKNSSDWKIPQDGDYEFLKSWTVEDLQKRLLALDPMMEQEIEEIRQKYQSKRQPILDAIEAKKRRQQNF

[4] = target: Serine/threonine-protein kinase mTOR (Homo sapiens) (UniProt P42345); experiment: Inhibition of MTOR (unknown origin) at 1 uM relative to control; values are per cent of control
[5] = target: Tyrosine-protein kinase JAK2 (Homo sapiens) (UniProt O60674); experiment: Inhibition of JH1 catalytic domain of JAK2 (unknown origin) at 1 uM relative to control; values are per cent of control
Sequence of Tyrosine-protein kinase JAK2 (Homo sapiens) (O60674 whole entry, the tested form may be a part): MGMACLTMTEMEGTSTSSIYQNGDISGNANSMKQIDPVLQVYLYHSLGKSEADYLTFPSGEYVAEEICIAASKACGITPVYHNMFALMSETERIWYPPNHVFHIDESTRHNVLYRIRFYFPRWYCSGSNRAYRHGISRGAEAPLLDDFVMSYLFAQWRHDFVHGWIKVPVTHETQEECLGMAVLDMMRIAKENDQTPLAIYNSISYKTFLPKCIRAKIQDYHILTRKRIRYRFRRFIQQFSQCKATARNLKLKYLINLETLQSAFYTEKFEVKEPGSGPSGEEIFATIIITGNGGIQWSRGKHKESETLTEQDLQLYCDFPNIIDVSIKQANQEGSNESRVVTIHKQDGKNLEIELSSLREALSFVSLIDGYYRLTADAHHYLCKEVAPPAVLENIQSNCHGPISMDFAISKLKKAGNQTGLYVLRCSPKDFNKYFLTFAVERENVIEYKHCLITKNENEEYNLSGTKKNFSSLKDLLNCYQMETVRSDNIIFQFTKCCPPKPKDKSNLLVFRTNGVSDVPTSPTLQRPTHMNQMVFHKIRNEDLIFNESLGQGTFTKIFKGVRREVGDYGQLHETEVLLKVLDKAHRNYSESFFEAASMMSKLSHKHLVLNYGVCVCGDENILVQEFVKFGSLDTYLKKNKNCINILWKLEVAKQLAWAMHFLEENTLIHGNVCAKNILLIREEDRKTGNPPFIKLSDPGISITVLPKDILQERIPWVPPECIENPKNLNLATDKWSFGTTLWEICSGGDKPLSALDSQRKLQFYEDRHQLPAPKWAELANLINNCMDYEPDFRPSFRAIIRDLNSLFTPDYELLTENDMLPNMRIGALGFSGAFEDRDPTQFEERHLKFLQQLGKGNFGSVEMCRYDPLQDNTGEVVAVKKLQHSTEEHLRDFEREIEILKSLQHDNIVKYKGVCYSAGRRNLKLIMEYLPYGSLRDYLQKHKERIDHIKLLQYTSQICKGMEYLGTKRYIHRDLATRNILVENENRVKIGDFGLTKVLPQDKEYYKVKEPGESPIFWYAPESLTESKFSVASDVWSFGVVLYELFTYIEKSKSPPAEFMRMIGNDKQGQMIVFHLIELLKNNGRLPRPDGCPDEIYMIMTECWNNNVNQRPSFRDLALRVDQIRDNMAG

[6] = target: Serine/threonine-protein kinase B-raf (Homo sapiens) (UniProt P15056); experiment: Inhibition of BRAF (unknown origin) at 1 uM relative to control; values are per cent of control
Sequence of Serine/threonine-protein kinase B-raf (Homo sapiens) (P15056 whole entry): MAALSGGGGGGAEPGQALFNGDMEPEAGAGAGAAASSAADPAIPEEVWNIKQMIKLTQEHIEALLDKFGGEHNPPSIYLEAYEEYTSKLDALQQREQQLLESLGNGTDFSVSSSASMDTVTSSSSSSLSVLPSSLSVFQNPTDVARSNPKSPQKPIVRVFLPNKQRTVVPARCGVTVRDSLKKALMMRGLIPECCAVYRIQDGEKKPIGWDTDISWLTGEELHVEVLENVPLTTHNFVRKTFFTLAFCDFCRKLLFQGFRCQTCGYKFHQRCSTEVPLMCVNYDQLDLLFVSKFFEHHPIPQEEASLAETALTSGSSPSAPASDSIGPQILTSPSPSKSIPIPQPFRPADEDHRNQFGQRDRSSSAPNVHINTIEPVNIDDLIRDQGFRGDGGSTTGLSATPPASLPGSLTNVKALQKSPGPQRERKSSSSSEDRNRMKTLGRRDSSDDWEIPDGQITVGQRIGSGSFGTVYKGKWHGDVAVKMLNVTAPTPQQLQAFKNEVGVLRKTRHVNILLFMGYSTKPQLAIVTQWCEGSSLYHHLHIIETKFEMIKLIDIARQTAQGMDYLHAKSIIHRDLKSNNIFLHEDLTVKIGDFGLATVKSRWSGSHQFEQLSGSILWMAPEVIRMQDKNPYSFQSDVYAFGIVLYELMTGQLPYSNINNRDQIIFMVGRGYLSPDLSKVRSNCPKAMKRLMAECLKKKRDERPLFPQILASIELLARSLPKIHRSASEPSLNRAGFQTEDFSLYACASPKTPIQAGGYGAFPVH

[7] = target: T3, Mitogen-activated protein kinase kinase kinase 19 (Homo sapiens) (UniProt Q56UN5); experiment: Inhibition of YSK4 (unknown origin) at 1 uM relative to control; conditions: values are per cent of control
T3 sequence (whole entry): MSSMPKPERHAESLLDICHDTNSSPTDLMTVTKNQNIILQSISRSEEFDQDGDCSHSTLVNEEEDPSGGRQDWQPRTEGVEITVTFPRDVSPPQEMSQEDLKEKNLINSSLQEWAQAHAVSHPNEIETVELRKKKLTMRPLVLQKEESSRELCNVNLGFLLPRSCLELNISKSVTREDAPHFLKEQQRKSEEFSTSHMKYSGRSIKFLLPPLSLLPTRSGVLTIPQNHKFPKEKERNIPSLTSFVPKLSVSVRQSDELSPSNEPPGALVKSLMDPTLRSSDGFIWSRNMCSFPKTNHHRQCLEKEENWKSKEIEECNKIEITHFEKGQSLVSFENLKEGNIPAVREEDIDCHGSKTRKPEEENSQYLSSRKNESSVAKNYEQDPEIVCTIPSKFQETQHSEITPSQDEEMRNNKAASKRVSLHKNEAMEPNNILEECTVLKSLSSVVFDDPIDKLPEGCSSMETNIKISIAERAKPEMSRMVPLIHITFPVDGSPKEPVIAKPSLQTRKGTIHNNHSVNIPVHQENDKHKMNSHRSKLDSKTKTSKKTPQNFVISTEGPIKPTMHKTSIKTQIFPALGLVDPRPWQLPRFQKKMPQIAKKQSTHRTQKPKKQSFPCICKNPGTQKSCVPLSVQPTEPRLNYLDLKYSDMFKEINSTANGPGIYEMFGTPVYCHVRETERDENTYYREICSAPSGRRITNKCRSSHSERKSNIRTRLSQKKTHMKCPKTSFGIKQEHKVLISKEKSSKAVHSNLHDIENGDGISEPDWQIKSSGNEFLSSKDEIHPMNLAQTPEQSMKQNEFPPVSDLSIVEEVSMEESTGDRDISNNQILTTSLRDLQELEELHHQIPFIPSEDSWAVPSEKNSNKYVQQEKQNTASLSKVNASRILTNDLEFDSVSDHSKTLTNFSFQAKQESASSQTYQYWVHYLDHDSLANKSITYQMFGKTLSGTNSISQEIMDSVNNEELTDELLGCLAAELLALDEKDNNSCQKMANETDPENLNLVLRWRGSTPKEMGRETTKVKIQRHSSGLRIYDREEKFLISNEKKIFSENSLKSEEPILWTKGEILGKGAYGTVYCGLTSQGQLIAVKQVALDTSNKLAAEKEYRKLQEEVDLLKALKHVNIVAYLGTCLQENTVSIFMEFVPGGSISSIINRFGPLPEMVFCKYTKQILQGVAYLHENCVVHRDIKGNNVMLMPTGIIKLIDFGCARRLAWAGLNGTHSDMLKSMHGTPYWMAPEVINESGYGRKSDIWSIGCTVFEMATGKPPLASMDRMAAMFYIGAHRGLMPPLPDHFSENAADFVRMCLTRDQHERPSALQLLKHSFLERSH
In short: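 KinomeSCAN competitive binding panel of 100 kinases; compounds tested at 1 µM in duplicate; read-out is percent […] control.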

Sequence of LIM domain kinase 1 (Homo sapiens) (P53667 whole entry, looked up, the tested form may be a part): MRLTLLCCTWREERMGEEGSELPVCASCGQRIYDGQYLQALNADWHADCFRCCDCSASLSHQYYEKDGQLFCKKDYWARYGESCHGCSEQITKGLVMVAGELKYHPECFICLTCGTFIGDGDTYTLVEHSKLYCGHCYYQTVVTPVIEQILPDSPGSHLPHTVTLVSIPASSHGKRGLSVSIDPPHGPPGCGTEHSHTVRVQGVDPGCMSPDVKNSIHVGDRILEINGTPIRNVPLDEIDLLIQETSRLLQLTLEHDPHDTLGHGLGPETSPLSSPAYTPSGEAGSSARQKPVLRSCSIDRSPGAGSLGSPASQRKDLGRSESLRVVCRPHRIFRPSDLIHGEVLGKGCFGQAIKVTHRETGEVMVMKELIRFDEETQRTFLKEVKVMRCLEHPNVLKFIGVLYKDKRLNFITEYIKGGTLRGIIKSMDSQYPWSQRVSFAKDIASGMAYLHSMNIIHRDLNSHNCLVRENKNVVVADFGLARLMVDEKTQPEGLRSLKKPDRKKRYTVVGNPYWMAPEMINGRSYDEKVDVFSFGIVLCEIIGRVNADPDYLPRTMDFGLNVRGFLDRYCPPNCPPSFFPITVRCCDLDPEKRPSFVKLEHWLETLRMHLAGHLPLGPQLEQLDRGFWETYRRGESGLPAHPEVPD

| residual activity [1] | residual binding, % of control [2] | residual activity [3] | residual activity [4] | residual activity [5] | residual activity [6] | residual binding, % of control [7] | SMILES |
| --- | --- | --- | --- | --- | --- | --- | --- |
| 100% | 75% | 84% | 93% | 100% | 100% | 97% | CCOC(=O)c1sc(-c2ccncc2)nc1O |
| 78% | 51% | 71% | 74% | 100% | 100% | 34% | COc1ccc(-c2nc(-c3ccnc(N)n3)sc2C(N)=O)c(Cl)c1 |

| SMILES | residual activity [1] | residual binding, % of control [2] | residual activity [3] | residual activity [4] | residual activity [5] | residual activity [6] | residual binding, % of control [7] |
| --- | --- | --- | --- | --- | --- | --- | --- |
| NC(=O)c1sc(-c2ccnc(N)n2)nc1-c1ccc(Cl)cc1Cl | 100% | 88% | 100% | 93% | 100% | 80% | 41% |
